Experiment [1] deals with MCF-7 (human breast adenocarcinoma). The experiment is described as follows: MTT anti-proliferative assay on MCF-7. In kind it is cell-based. The settings on record: MCF7, 48 h, read-out: IC50 (μM) ± SD MCF-7, MTT, 48 h, MCF-7. The method, boiled down: (§1)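 Cells grown at 37 °C in humidified 5% CO2 and seeded at 5 × 10^4 per well. Exposed 48 h at 37 °C to a concentration series of test compound, or doxorubicin as positive control, in serum-free medium with DMSO. MTT solution (2.5 mg ml−1) added for 4 h, formazan dissolved in DMSO, absorbance read at 590 nm. Viability taken as percent of untreated control; technical triplicate, three biological replicates, mean ± SD; IC50 by probit analysis.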
On the technique in general: Formazan colour is commonly taken as a measure of viable cells.

Experiment [2] deals with HCT-116 (human colorectal carcinoma). The experiment is described as follows: MTT anti-proliferative assay on HCT-116. In kind it is cell-based. The settings on record: HCT-116, 48 h, read-out: IC50 (μM) ± SD HCT-116. The method, boiled down: as §1
The test system of experiment [3] is human liver carcinoma (HepG-2). The experiment is described as follows: MTT anti-proliferative assay on HepG-2. In kind it is cell-based. To be noted: HepG2, 48 h, read-out: IC50 (μM) ± SD HepG-2, MTT, 48 h, HepG-2. The method, boiled down:
as §1

In a further experiment the target is EGFR (Homo sapiens, UniProt P00533). Kind of experiment: In vitro EGFR kinase activity assay. In kind it is biochemical.
EGFR, sequence (P00533 25-1210): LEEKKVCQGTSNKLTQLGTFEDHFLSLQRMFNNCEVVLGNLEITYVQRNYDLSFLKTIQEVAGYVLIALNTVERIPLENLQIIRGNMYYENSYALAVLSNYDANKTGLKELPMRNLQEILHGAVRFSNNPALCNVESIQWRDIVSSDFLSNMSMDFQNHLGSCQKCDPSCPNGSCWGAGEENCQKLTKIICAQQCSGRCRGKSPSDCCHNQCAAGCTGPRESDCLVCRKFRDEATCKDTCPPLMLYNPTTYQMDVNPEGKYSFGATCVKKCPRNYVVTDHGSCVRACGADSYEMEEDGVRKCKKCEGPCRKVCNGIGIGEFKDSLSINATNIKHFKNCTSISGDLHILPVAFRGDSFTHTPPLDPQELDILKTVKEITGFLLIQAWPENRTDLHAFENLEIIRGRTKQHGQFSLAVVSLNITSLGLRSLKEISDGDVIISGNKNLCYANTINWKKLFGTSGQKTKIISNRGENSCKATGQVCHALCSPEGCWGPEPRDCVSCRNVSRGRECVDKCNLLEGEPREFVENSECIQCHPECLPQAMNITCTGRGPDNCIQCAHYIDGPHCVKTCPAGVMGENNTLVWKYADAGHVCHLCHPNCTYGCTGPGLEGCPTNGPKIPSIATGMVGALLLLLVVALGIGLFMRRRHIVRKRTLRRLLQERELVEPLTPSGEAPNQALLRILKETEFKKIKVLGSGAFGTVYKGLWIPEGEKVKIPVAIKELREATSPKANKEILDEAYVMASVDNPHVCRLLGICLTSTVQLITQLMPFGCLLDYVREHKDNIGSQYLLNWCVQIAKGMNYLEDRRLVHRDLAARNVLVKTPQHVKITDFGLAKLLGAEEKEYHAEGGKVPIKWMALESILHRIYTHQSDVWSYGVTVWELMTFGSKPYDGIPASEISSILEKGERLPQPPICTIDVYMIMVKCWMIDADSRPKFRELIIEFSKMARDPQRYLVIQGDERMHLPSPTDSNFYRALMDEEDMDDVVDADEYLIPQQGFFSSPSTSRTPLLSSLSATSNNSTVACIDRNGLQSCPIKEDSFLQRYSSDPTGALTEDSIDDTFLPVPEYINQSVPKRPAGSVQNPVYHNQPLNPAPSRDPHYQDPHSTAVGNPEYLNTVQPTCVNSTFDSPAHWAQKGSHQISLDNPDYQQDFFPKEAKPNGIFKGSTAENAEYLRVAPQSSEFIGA
Another experiment deals with mTOR (Homo sapiens, UniProt P42345). Kind of experiment: In vitro m-TOR activity assay. In kind it is biochemical.
The next experiment has as its target PI3Kβ (p110β/p85α) (Homo sapiens, UniProt P42338). The experiment is described as follows: In vitro PI3K activity assay. In kind it is biochemical.
In experiment [4] the test system is MCF-7 cells. The experiment is described as follows: Cell cycle analysis. In kind it is cell-based, human. The method, boiled down:
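MCF-7 cells seeded at 8 × 10^4, held overnight at 37 °C with 5% CO2, then treated 48 h with test compound. Pelleted at 300 g for 5 min and fixed in 70% ethanol on ice for 15 min. Flow cytometry run within 1 h of staining.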

The test system of experiment [5] is MCF-7 cells. Kind of experiment: Apoptosis assay. In kind it is cell-based, human.

The IC50 is the point on the concentration scale where inhibition reaches its midpoint.

PI3Kβ (p110β/p85α), sequence (P42338 whole entry): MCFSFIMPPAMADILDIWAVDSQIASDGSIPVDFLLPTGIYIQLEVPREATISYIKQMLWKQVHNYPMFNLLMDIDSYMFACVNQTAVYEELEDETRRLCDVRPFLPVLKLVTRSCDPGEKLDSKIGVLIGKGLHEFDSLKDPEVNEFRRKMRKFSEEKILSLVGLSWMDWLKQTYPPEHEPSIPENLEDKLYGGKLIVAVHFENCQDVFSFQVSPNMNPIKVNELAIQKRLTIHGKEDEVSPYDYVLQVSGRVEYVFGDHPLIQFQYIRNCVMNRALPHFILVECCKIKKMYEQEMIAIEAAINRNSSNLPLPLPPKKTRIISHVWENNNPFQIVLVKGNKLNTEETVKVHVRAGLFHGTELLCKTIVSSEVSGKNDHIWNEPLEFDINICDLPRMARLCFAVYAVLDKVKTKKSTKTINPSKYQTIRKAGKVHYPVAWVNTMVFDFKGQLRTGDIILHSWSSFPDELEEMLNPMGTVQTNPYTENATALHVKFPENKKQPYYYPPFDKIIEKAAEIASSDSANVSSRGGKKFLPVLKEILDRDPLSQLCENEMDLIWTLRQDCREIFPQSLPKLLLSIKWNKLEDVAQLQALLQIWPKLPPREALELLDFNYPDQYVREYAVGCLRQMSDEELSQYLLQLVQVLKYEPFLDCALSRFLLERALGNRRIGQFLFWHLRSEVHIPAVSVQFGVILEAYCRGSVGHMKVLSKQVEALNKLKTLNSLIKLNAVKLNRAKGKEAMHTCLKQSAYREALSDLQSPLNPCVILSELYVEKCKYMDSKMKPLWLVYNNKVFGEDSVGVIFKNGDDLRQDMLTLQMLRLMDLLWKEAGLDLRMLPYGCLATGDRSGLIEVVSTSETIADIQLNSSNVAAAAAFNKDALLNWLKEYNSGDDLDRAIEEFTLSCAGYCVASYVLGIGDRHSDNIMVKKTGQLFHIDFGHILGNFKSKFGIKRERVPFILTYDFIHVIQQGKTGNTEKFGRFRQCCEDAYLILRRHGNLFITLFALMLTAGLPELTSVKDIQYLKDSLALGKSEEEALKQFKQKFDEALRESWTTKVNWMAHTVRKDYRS
PI3Kβ (p110β/p85α), sequence (P27986 whole entry partner): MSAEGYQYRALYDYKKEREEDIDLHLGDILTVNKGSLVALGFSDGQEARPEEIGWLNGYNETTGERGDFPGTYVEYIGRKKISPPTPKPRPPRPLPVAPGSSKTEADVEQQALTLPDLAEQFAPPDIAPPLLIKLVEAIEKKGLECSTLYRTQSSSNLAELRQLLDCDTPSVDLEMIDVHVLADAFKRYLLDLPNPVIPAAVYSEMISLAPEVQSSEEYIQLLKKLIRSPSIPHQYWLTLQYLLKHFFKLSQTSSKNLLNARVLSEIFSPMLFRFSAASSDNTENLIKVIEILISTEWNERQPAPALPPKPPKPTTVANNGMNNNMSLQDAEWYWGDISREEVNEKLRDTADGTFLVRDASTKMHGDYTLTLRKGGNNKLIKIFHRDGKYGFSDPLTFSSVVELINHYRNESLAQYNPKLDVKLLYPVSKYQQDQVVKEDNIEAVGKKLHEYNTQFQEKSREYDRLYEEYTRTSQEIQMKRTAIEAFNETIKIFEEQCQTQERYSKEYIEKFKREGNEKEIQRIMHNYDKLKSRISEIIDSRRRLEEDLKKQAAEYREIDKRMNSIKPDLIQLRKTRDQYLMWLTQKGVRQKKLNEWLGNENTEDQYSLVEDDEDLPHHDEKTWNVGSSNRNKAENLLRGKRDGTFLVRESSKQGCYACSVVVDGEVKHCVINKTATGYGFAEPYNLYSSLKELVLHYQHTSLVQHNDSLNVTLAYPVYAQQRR

Regarding `CCn1c(C)c(N=Nc2ccccc2)sc1=NN=C(C)c1c(O)c2ccccc2oc1=O` [Compound 9c, 3-{1-[(3-Ethyl-4-methyl-5-phenylazo-3H-thiazol-2-ylidene)-hydrazono]-ethyl}-4-hydroxy-2H-chromen-2-one], the half-inhibitory concentration (IC50) stood at 32.8 ± 2.8 µM in experiment [1], 47.2 ± 4.5 µM in experiment [2] and 60.9 ± 4.8 µM in experiment [3].
`COc1cccc2c1C(=O)c1c(O)c3c(c(O)c1C2=O)C[C@@](O)(C(=O)CO)C[C@@H]3O[C@H]1C[C@H](N)[C@H](O)[C@H](C)O1` [Doxorubicin, reference compound]: the IC50 came out at 16.7 ± 1.5 µM in experiment [1], 21.8 ± 2.9 µM in experiment [2] and 63.2 ± 5.8 µM in experiment [3].
For `CC(=NN=c1scc(C)n1C)c1c(O)c2ccccc2oc1=O` [Compound 3b, 3-{1-[(3,4-Dimethyl-3H-thiazol-2-ylidene)-hydrazono]-ethyl}-4-hydroxy-2H-chromen-2-one], the figures for the IC50 in experiment [1], in experiment [2] and in experiment [3] were 34.9 ± 3.1 µM, 27.2 ± 2.9 µM and 46.1 ± 3.7 µM, respectively.
Take `CCn1c(C)c(N=Nc2ccc(C)cc2)sc1=NN=C(C)c1c(O)c2ccccc2oc1=O` [Compound 9f, 3-{1-[(3-Ethyl-4-methyl-5-(4-tolyl)azo-3H-thiazol-2-ylidene)-hydrazono]-ethyl}-4-hydroxy-2H-chromen-2-one]: the IC50 in experiment [1] worked out at 17.8 ± 1.1 µM; in experiment [2], 40.1 ± 4.7 µM; in experiment [3] it was 82.1 ± 6.1 µM.
As for `CCN1C(=O)C(C)SC1=NN=C(C)c1c(O)c2ccccc2oc1=O` (centres unmarked) [Compound 8c, 3-Ethyl-5-methyl-2-{[1-(4-hydroxy-2-oxo-2H-chromen-3-yl)-ethylidene]-hydrazono}-thiazolidin-4-one], the results for the concentration for half-maximal inhibition (IC50) in experiment [1], in experiment [2] and in experiment [3] were 7.4 ± 0.9 µM, 44.9 ± 4.3 µM and 80.2 ± 5.9 µM, respectively.
On to `CCOC(=O)c1sc(=NN=C(C)c2c(O)c3ccccc3oc2=O)n(CC)c1C` [Compound 6c, 3-Ethyl-4-methyl-2-{[1-(4-hydroxy-2-oxo-2H-chromen-3-yl)-ethylidene]-hydrazono}-2,3-dihydro-thiazole-5-carboxylic acid ethyl ester], for which the figures for the IC50 in experiment [1], in experiment [2] and in experiment [3] were 20.7 ± 2.1 µM, 24.7 ± 1.6 µM and 45.1 ± 4.1 µM, respectively.
As for `CC(=NN=c1sc(N=Nc2ccc(C)cc2)c(C)n1C)c1c(O)c2ccccc2oc1=O` [Compound 9e, 3-{1-[(3,4-Dimethyl-5-(4-tolyl)azo-3H-thiazol-2-ylidene)-hydrazono]-ethyl}-4-hydroxy-2H-chromen-2-one], the 50% inhibitory concentration (IC50) in experiment [1] worked out at 23.3 ± 1.9 µM; in experiment [2], 55.2 ± 5.1 µM; in experiment [3], 74.4 ± 5.9 µM.
For `CC(=NN=c1[nH]c(C)c(N=Nc2ccccc2)s1)c1c(O)c2ccccc2oc1=O` [Compound 9a, 3-{1-[(4-Methyl-5-phenylazo-3H-thiazol-2-ylidene)-hydrazono]-ethyl}-4-hydroxy-2H-chromen-2-one], the IC50 is 33.4 ± 2.8 µM in experiment [1], 33.9 ± 2.8 µM in experiment [2] and 71.2 ± 5.1 µM in experiment [3].
As for `CC(=NN=c1[nH]c(C)cs1)c1c(O)c2ccccc2oc1=O` [Compound 3a, 3-{1-[(4-Methyl-3H-thiazol-2-ylidene)-hydrazono]-ethyl}-4-hydroxy-2H-chromen-2-one], the results for the IC50 in experiment [1], in experiment [2] and in experiment [3] were 34.5 ± 3.6 µM, 32.6 ± 3.1 µM and 42.5 ± 4.1 µM, respectively.
As for `CC(=NN=C1SC(C)C(=O)N1C)c1c(O)c2ccccc2oc1=O` (centres unmarked) [Compound 8b, 3,5-Dimethyl-2-{[1-(4-hydroxy-2-oxo-2H-chromen-3-yl)-ethylidene]-hydrazono}-thiazolidin-4-one], the IC50 in experiment [1] turned out to be 26.1 ± 3.5 µM; in experiment [2], 44.8 ± 4.5 µM; in experiment [3], 67.2 ± 4.9 µM.
With `CCn1c(C)c(C(C)=O)sc1=NN=C(C)c1c(O)c2ccccc2oc1=O` [Compound 4c, 3-{1-[(5-Acetyl-3-ethyl-4-methyl-3H-thiazol-2-ylidene)-hydrazono]-ethyl}-4-hydroxy-2H-chromen-2-one], the IC50 in experiment [1] is 33.7 ± 3.2 µM; in experiment [2], 38.9 ± 3.2 µM; in experiment [3], 62.5 ± 3.9 µM.
Taken in the same sequence, the figures for `CC(=NN=c1sc(N=Nc2ccccc2)c(C)n1C)c1c(O)c2ccccc2oc1=O` [Compound 9b, 3-{1-[(3,4-Dimethyl-5-phenylazo-3H-thiazol-2-ylidene)-hydrazono]-ethyl}-4-hydroxy-2H-chromen-2-one] were 32.3 ± 3.5 µM, 37.9 ± 2.5 µM and 64.1 ± 5.5 µM.
In the same order, the values of `CC(=NN=C1NC(=O)C(C)S1)c1c(O)c2ccccc2oc1=O` (centres unmarked) [Compound 8a, 5-Methyl-2-{[1-(4-hydroxy-2-oxo-2H-chromen-3-yl)-ethylidene]-hydrazono}-thiazolidin-4-one] are 27.4 ± 1.9 µM, 38.3 ± 4.2 µM and 42.4 ± 3.5 µM.
With `CC(=NN=c1[nH]c(C)c(N=Nc2ccc(C)cc2)s1)c1c(O)c2ccccc2oc1=O` [Compound 9d, 3-{1-[(4-Methyl-5-(4-tolyl)azo-3H-thiazol-2-ylidene)-hydrazono]-ethyl}-4-hydroxy-2H-chromen-2-one], the results for the 50% inhibitory concentration (IC50) in experiment [1], in experiment [2] and in experiment [3] were 26.3 ± 2.5 µM, 45.6 ± 4.2 µM and 57.2 ± 4.6 µM, respectively.
For `CC(=NN=c1scc(-c2ccccc2)n1C)c1c(O)c2ccccc2oc1=O` [Compound 5b, 3-{1-[(3-Methyl-4-phenyl-3H-thiazol-2-ylidene)-hydrazono]-ethyl}-4-hydroxy-2H-chromen-2-one], the IC50 in experiment [1] turned out to be 34.6 ± 2.9 µM; in experiment [2], 42.4 ± 4.1 µM; in experiment [3], 66.4 ± 5.6 µM.
`CNC(=S)NN=C(C)c1c(O)c2ccccc2oc1=O` [Compound 2b, 4-Methyl-1-(1-(4-hydroxy-2-oxo-2H-chromen-3-yl)ethylidene)thiosemicarbazide]: the IC50 in experiment [1] was found to be 13.6 ± 1.5 µM; in experiment [2], 7.2 ± 0.6 µM; in experiment [3], 48.1 ± 3.9 µM; on EGFR it was 2.28 ± 0.14 µM; at mTOR it was 2.96 ± 0.18 µM; against PI3Kβ (p110β/p85α), 1.33 ± 0.074 µM.
For `CC(=O)c1sc(=NN=C(C)c2c(O)c3ccccc3oc2=O)[nH]c1C` [Compound 4a, 3-{1-[(5-Acetyl-4-methyl-3H-thiazol-2-ylidene)-hydrazono]-ethyl}-4-hydroxy-2H-chromen-2-one], the IC50 in experiment [1] turned out to be 25.6 ± 3.1 µM; in experiment [2], 31.4 ± 3.1 µM; in experiment [3], 48.8 ± 3.1 µM.
Take `CC(=O)c1sc(=NN=C(C)c2c(O)c3ccccc3oc2=O)n(C)c1C` [Compound 4b, 3-{1-[(5-Acetyl-3,4-dimethyl-3H-thiazol-2-ylidene)-hydrazono]-ethyl}-4-hydroxy-2H-chromen-2-one]: the IC50 in experiment [1] was 32.7 ± 3.5 µM; in experiment [2], 24.3 ± 2.7 µM; in experiment [3] it was 57.1 ± 4.3 µM.
Take `CCn1c(C)csc1=NN=C(C)c1c(O)c2ccccc2oc1=O` [Compound 3c, 3-{1-[(3-Ethyl-4-methyl-3H-thiazol-2-ylidene)-hydrazono]-ethyl}-4-hydroxy-2H-chromen-2-one]: the IC50 turned out to be 36.5 ± 4.2 µM in experiment [1], 36.3 ± 3.5 µM in experiment [2] and 68.2 ± 5.6 µM in experiment [3].
Turning to `CC(=NN=C1SCC(=O)N1C)c1c(O)c2ccccc2oc1=O` [Compound 7b, 3-Methyl-2-{[1-(4-hydroxy-2-oxo-2H-chromen-3-yl)-ethylidene]-hydrazono}-thiazolidin-4-one], the half-inhibitory concentration (IC50) in experiment [1] is 32.8 ± 3.5 µM; in experiment [2] it was 41.2 ± 3.9 µM; in experiment [3] it was 65.7 ± 5.1 µM.
As for `CCOC(=O)c1sc(=NN=C(C)c2c(O)c3ccccc3oc2=O)[nH]c1C` [Compound 6a, 4-Methyl-2-{[1-(4-hydroxy-2-oxo-2H-chromen-3-yl)-ethylidene]-hydrazono}-2,3-dihydro-thiazole-5-carboxylic acid ethyl ester], the 50% inhibitory concentration (IC50) is 6.4 ± 0.5 µM in experiment [1]; 20.4 ± 1.9 µM in experiment [2]; 57.2 ± 4.3 µM in experiment [3]; 0.184 ± 0.01 µM against EGFR; 0.719 ± 0.04 µM against mTOR; 0.131 ± 0.007 µM at PI3Kβ (p110β/p85α). Besides, in the experiment on MCF-7 cells [4], the “effect on cell cycle progression” value is listed as “cell growth arrest at S phase”. Also, the effect on apoptosis result in the experiment with MCF-7 cells [5] is “increase in the early and late cellular apoptosis”.
On to `CCOC(=O)c1sc(=NN=C(C)c2c(O)c3ccccc3oc2=O)n(C)c1C` [Compound 6b, 3,4-Dimethyl-2-{[1-(4-hydroxy-2-oxo-2H-chromen-3-yl)-ethylidene]-hydrazono}-2,3-dihydro-thiazole-5-carboxylic acid ethyl ester], for which the IC50 was found to be 11.2 ± 1.1 µM in experiment [1]; 5.9 ± 0.7 µM in experiment [2]; 41.4 ± 2.9 µM in experiment [3]; 0.563 ± 0.03 µM against EGFR; 1.45 ± 0.08 µM against mTOR; 0.361 ± 0.02 µM against PI3Kβ (p110β/p85α).

The record behind these values is article PMC10548181 (RSC Advances, 2023).
